In ChEMBL document CHEMBL2203099, “Identification of a crucial amino acid in the helix position 6.51 of human tachykinin neurokinin 1 and 3 receptors contributing to the insurmountable mode of antagonism by dual NK₁/NK₃ antagonists” (J Med Chem, 2012):
Where a chain is given by its changes, count along the chain named. Active and inactive are the calls of the source. The calls are words filed in the database; no cut-off is given here.

Key:
Neuromedin-K receptor [1] = target: Neuromedin-K receptor (Homo sapiens, UniProt P29371, Y247A); test: Binding affinity to human NK3 Y247A mutant expressed in HEK293 cells
Chain of Neuromedin-K receptor (Homo sapiens, UniProt P29371, Y247A) (P29371 whole entry Y247A): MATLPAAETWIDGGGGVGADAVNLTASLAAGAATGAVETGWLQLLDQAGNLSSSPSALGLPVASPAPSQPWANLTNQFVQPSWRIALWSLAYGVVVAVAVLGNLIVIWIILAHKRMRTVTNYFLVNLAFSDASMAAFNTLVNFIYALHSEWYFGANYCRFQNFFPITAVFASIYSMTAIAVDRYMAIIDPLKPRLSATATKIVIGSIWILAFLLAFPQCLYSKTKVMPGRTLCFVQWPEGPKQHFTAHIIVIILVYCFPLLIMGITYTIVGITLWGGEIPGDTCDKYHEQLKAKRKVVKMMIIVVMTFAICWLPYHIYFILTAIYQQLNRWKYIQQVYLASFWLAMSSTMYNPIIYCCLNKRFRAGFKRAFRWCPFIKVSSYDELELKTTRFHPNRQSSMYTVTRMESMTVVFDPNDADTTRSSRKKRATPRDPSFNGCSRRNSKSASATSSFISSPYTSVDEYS

[2] = test system: T1, Neuromedin-K receptor (Homo sapiens), P29371 [Y315F]; test: Noncompetitive inhibition at human NK3 Y315F6.51 mutant expressed in HEK293 cells assessed as decrease in [MePhe7]NKB-induced [3H]IP accumulation after 20 mins; type: cell-based
T1 sequence (whole entry): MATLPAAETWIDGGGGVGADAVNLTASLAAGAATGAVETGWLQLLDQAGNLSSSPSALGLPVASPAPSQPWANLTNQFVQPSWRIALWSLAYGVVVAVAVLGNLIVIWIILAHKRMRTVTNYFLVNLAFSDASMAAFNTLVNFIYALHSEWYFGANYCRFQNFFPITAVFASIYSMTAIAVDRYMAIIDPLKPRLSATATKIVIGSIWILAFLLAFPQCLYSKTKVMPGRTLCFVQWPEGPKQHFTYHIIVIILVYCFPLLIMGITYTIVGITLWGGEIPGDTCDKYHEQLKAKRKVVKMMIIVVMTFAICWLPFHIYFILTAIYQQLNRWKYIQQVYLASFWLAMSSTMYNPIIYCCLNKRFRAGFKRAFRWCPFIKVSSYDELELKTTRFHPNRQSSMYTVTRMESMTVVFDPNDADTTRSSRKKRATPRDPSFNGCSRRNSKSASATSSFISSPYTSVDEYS
How it was run: (§1)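 HEK293 cells transiently expressing human NK3 WT or mutant, labeled with myo-[³H]inositol in LiCl buffer. Antagonist preincubated 20 min at 37 °C, then [MePhe⁷]NKB (0.01 nM–1 μM) added for 45 min at 37 °C. [³H]IP read by SPA beads. Schild analysis of EC50 shift and Emax depression across increasing antagonist concentrations gives pA2, slope and mode of antagonism.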

Substance-P receptor [3] = target: T2, Substance-P receptor (Homo sapiens, UniProt P25103); test: Displacement of radioligand [3H]SP from wild type human NK1 receptor expressed in HEK293 cells; type: cell-based
T2 sequence (P25103 whole entry): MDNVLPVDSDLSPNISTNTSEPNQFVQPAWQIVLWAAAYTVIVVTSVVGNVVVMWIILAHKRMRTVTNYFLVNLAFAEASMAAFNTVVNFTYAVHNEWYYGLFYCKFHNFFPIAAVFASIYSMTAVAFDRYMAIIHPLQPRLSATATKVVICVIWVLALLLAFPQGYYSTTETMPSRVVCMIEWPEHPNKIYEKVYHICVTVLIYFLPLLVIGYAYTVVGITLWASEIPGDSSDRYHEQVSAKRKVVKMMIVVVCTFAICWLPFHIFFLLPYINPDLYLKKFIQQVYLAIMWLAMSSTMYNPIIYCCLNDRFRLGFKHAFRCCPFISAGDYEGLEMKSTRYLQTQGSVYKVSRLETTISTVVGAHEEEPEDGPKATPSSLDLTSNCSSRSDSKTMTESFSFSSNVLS
How it was run: (§2)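 Membranes from transiently transfected HEK293 cells, 2.5 μg protein/well, in 50 mM HEPES pH 7.4 with 3 mM MnCl2, phosphoramidon, leupeptin and 0.04% BSA. 10 competitor concentrations (0.0003–10 μM), 90 min at rt. Nonspecific binding with 10 μM NK1 antagonist. Filtration, then scintillation counting. Ki by Cheng–Prusoff. Three experiments, each in duplicate.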

Neuromedin-K receptor [4] = target: T3, Neuromedin-K receptor (Homo sapiens, UniProt P29371); test: Displacement of [3H]osanetant from wild type human NK3 receptor expressed in HEK293 cells; type: cell-based
T3 sequence (P29371 whole entry): T1 sequence (whole entry) with F315Y

HEK293 [5] = test: Selectivity ratio of Ki for wild type human NK3 receptor expressed in HEK293 cells to Ki for human NK3 Y315F6.51 mutant expressed in HEK293 cells; type: cell-based
Substance-P receptor [6] = target: T4, Substance-P receptor (Homo sapiens, UniProt P25103, F264Y); test: Displacement of radioligand [3H]SP from human NK1 F264Y6.51 mutant expressed in HEK293 cells; type: cell-based
T4 sequence (P25103 whole entry F264Y): as the sequence (P25103 whole entry) above, with F264Y counted along it
How it was run: as §2

[7] = target: T5, Neuromedin-K receptor (Homo sapiens) (UniProt P29371); test: Noncompetitive inhibition at wild type human NK3 expressed in HEK293 cells assessed as decrease in [MePhe7]NKB-induced [3H]IP accumulation after 20 mins; type: cell-based
T5 sequence (whole entry): T1 sequence (whole entry) with F315Y
How it was run: as §1

Substance-P receptor [8] = target: T2, Substance-P receptor; test: Noncompetitive inhibition of wild type human NK1 receptor expressed in HEK293 cells assessed as decrease in SP1-induced [3H]IP accumulation after 20 mins; type: cell-based
Neuromedin-K receptor [9] = target: Neuromedin-K receptor (Homo sapiens, UniProt P29371, Y315F); test: Displacement of radioligand [3H]osanetant at human NK3 Y315F6.51 mutant expressed in HEK293 cells; type: cell-based
Substance-P receptor [10] = target: T4, Substance-P receptor; test: Partial noncompetitive inhibition of human F264Y6.51 mutant expressed in HEK293 cells assessed as decrease in SP1-induced [3H]IP accumulation after 20 mins; type: cell-based; conditions: read-out: pA2 (converted)
[11] = test system: T1, Neuromedin-K receptor (Homo sapiens), P29371 [Y315F]; test: Antagonist activity at human NK3 Y315F6.51 mutant expressed in HEK293 cells assessed as decrease in [MePhe7]NKB-induced [3H]IP accumulation at 10 nM after 20 mins; type: functional, cell-based
Substance-P receptor [12] = target: T2, Substance-P receptor
[13] = test system: Substance-P receptor (Homo sapiens), P25103 [F264Y]; test: Noncompetitive inhibition of human NK1 F264Y6.51 mutant receptor expressed in HEK293 cells assessed as decrease in SP1-induced [3H]IP accumulation after 20 mins; type: cell-based
Chain of Substance-P receptor (Homo sapiens), P25103 [F264Y] (P25103 whole entry F264Y): as the sequence (P25103 whole entry) above, with F264Y counted along it

HEK293 [14] = test: Selectivity ratio of Ki for human NK3 H316F mutant expressed in HEK293 cells to Ki for wild type human NK3 receptor expressed in HEK293 cells; type: cell-based
[15] = test system: T6, Neuromedin-K receptor (Homo sapiens), P29371 [H316W]; test: Antagonist activity at human NK3 H316W6.52 mutant expressed in HEK293 cells assessed as decrease in [MePhe7]NKB-induced [3H]IP accumulation after 20 mins; type: functional, cell-based
T6 sequence (whole entry): T1 sequence (whole entry) with F315Y, H316W
How it was run: as §1

Neuromedin-K receptor [16] = target: Neuromedin-K receptor (Homo sapiens, UniProt P29371, H316F); test: Displacement of radioligand [3H]osanetant at human NK3 H316F mutant expressed in HEK293 cells; type: cell-based
Chain of Neuromedin-K receptor (Homo sapiens, UniProt P29371, H316F) (P29371 whole entry H316F): as the sequence (P29371 whole entry Y247A) above, with A247Y, H316F counted along it

HEK293 [17] = test: Selectivity ratio of Ki for human NK3 Y247F mutant expressed in HEK293 cells to Ki for wild type human NK3 receptor expressed in HEK293 cells; type: cell-based
Neuromedin-K receptor [18] = target: T7, Neuromedin-K receptor (Homo sapiens, UniProt P29371, Y247F); test: Competitive inhibition at human NK3 Y247F5.38 mutant expressed in HEK293 cells assessed as decrease in [MePhe7]NKB-induced [3H]IP accumulation after 20 mins; type: cell-based; conditions: read-out: pA2 (converted)
T7 sequence (P29371 whole entry Y247F): as the sequence (P29371 whole entry Y247A) above, with A247F counted along it

Neuromedin-K receptor [19] = target: Neuromedin-K receptor (Homo sapiens, UniProt P29371, H316W); test: Displacement of radioligand [3H]osanetant at human NK3 H316W mutant expressed in HEK293 cells; type: cell-based
Chain of Neuromedin-K receptor (Homo sapiens, UniProt P29371, H316W) (P29371 whole entry H316W): as the sequence (P29371 whole entry Y247A) above, with A247Y, H316W counted along it

Neuromedin-K receptor [20] = target: T7, Neuromedin-K receptor; test: Displacement of radioligand [3H]osanetant at human NK3 Y247F mutant expressed in HEK293 cells; type: cell-based
Neuromedin-K receptor [21] = target: Neuromedin-K receptor (Homo sapiens, UniProt P29371, Y247W); test: Displacement of radioligand [3H]osanetant at human NK3 Y247W mutant expressed in HEK293 cells; type: cell-based
Chain of Neuromedin-K receptor (Homo sapiens, UniProt P29371, Y247W) (P29371 whole entry Y247W): as the sequence (P29371 whole entry Y247A) above, with A247W counted along it

HEK293 [22] = test: Selectivity ratio of Ki for human NK3 Y247W mutant expressed in HEK293 cells to Ki for wild type human NK3 receptor expressed in HEK293 cells; type: cell-based
Neuromedin-K receptor [23] = target: T3, Neuromedin-K receptor; test: Competitive inhibition at wild type human NK3 expressed in HEK293 cells assessed as decrease in [MePhe7]NKB-induced [3H]IP accumulation after 20 mins; type: cell-based; conditions: read-out: pA2 (converted)
How it was run: as §1

Structure (SMILES)	inhibition [2]	Ki (Substance-P receptor [3])	Ki (Neuromedin-K receptor [4])	Ki (Substance-P receptor [6])	inhibition [7]	inhibition (Substance-P receptor [8])	Ki (Neuromedin-K receptor [9])	Kb (Substance-P receptor [10])	Activity [11]	Ratio Ki (HEK293 [5])	other results
[3H]c1cccc(C2(N(C)C(C)=O)CCN(CCC[C@]3(c4ccc(Cl)c(Cl)c4)CCCN(C(=O)c4ccccc4)C3)CC2)c1											Kd (Neuromedin-K receptor [1]): Not Active
C[C@@H](O[C@H]1OCCN(Cc2n[nH]c(=O)[nH]2)[C@H]1c1ccc(F)cc1)c1cc(C(F)(F)F)cc(C(F)(F)F)c1 [APREPITANT]			454 nM			Active					T1/2 (Substance-P receptor [12]): 2.57 h
Cc1cc(F)ccc1-c1cc(N2CCC[C@H]2CO)ncc1N(C)C(=O)C(C)(C)c1cc(C(F)(F)F)cc(C(F)(F)F)c1	Active	1.4 nM	1.5 nM	2.8 nM	Active	Active	0.6 nM	39.8 nM	Active	2.5	

Continued, in another order:

inhibition [2]	Ki (Substance-P receptor [3])	Ki (Neuromedin-K receptor [4])	Ki (Substance-P receptor [6])	inhibition [7]	inhibition (Substance-P receptor [8])	Ki (Neuromedin-K receptor [9])	Kb (Substance-P receptor [10])	Activity [11]	Structure (SMILES)	Ratio Ki (HEK293 [5])	other results
Active	0.7 nM	1.2 nM	1.3 nM	Active	Active	0.6 nM	17 nM	Active	Cc1cc(F)ccc1-c1cc(N2CCN(S(C)(=O)=O)C[C@H]2CO)ncc1N(C)C(=O)C(C)(C)c1cc(C(F)(F)F)cc(C(F)(F)F)c1	2	
Active	0.3 nM	1.7 nM	0.5 nM		Active	0.2 nM			Cc1cc(F)ccc1-c1cc(N2CCN(S(C)(=O)=O)[C@@H](C)C2)ncc1N(C)C(=O)C(C)(C)c1cc(C(F)(F)F)cc(C(F)(F)F)c1	8.5	inhibition [13]: Active; Ratio Ki (HEK293 [14]): 11.6; Activity [15]: inactive; Ki (Neuromedin-K receptor [16]): 19.7 nM; Ratio Ki (HEK293 [17]): 1.1; Kb (Neuromedin-K receptor [18]): 47.9 nM; Ki (Neuromedin-K receptor [19]): > 10000 nM; Ki (Neuromedin-K receptor [20]): 1.8 nM; Ki (Neuromedin-K receptor [21]): 5.1 nM; Ratio Ki (HEK293 [22]): 3; Kb (Neuromedin-K receptor [23]): 16.2 nM
